The source of these data is ChEMBL document CHEMBL3779886, “Cassane Diterpenoids from the Pericarps of Caesalpinia bonduc” (J Nat Prod, 2016).

The source made the active and inactive calls. The calls are words filed in the database; no cut-off is given here.

The subject of the first assay is SH-SY5Y. Briefly: Neuroprotective activity against amyloid beta(25 to 35)-induced toxicity in human SH-SY5Y cells assessed as cell viability at 1 to 10 uM pretreated for 2 hrs followed by protein addition measured after 24 hrs by MTT assay. The format is functional, cell-based. The gist of the method:
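Cells: high-passage SH-SY5Y (ATCC), 37 °C, 5% CO2. 2 h pretreatment with compound at 1 or 10 μM, or EGCG 10 μM, then 10 μM Aβ25−35 for 24 h with compound still present. MTT at 0.5 mg/mL final for 4 h, 37 °C; DMSO dissolution; read at 490 nm. Means ± SD, one-way ANOVA, p < 0.05.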
(Tetrazolium assays rely on reduction of a dye to a coloured formazan, in cell work by metabolically active cells.)
With `C=C1c2ccoc2C[C@H]2[C@H]1CC[C@@]1(O)C(C)(C)[C@H](OC(C)=O)[C@H](OC(C)=O)[C@H](OC(C)=O)[C@]21C`, the outcome was inactive.

Consider `C=C1c2ccoc2C[C@H]2[C@H]1[C@@H](OC(C)=O)[C@H](OC(C)=O)[C@@]1(O)C(C)(C)CCC(=O)[C@]21C`, for which the result was inactive.

In the case of `COC(=O)[C@@H]1c2ccoc2C[C@H]2[C@H]1[C@@H](OC(C)=O)[C@H](OC(C)=O)[C@@]1(O)C(C)(C)CC[C@H](O)[C@]21C`, the result was inactive.

`COC(=O)[C@@H]1c2ccoc2C[C@H]2[C@H]1[C@@H](O)[C@H](OC(C)=O)[C@@]1(O)C(C)(C)CCC(=O)[C@]21C`: the outcome was inactive.

In the case of `CC(=O)O[C@@H]1[C@@H]2[C@H](Cc3occc3[C@@]2(C)O)[C@@]2(C)[C@@H](OC(C)=O)CC(C)=C(C)[C@]2(O)[C@H]1OC(C)=O`, the result was inactive.

As to `COC(=O)[C@@H]1c2ccoc2C[C@H]2[C@H]1[C@@H](OC(C)=O)[C@H](O)[C@@]1(O)C(C)(C)CCC(=O)[C@]21C`, the result was inactive.

For the compound `COC(=O)[C@@H]1c2ccoc2C[C@H]2[C@H]1[C@@H](OC(C)=O)[C@H](OC(C)=O)[C@@]1(O)C(C)(C)CCC[C@]21C`, the result was inactive.

On to `CC(=O)O[C@@H]1[C@@H]2[C@H](Cc3occc3[C@@]2(C)O)[C@@]2(C)[C@@H](OC(C)=O)C[C@H](C)[C@@]3(C)O[C@@]23[C@H]1OC(C)=O`, for which the outcome was inactive.

As for `COC(=O)[C@@H]1c2ccoc2C[C@H]2[C@H]1[C@@H](O)[C@H](OC(C)=O)[C@@]1(O)C(C)(C)CC[C@H](O)[C@]21C`, the result was inactive.

The next assay relates to SH-SY5Y. Briefly: Neuroprotective activity against OGD-induced toxicity in human SH-SY5Y cells assessed as cell viability at 1 to 10 uM pretreated for 2 hrs followed by OGD induction for 1 hr measured after 24 hrs by MTT assay. The format is functional, cell-based. The gist of the method:
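SH-SY5Y cells (high passage, ATCC) kept at 37 °C, 5% CO2. Pretreated with compound for 2 h, then OGD exposure (1 mg/mL as printed) for 1 h, followed by 24 h normal culture. Glucose-fed cells under normal conditions served as controls. MTT 0.5 mg/mL final, 4 h, 37 °C; DMSO; A490. Means ± SD, one-way ANOVA.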
Regarding `C=C1c2ccoc2C[C@H]2[C@H]1CC[C@@]1(O)C(C)(C)[C@H](OC(C)=O)[C@H](OC(C)=O)[C@H](OC(C)=O)[C@]21C`, the result was inactive.

As to `C=C1c2ccoc2C[C@H]2[C@H]1[C@@H](OC(C)=O)[C@H](OC(C)=O)[C@@]1(O)C(C)(C)CCC(=O)[C@]21C`, the outcome was inactive.

For `COC(=O)[C@@H]1c2ccoc2C[C@H]2[C@H]1[C@@H](OC(C)=O)[C@H](OC(C)=O)[C@@]1(O)C(C)(C)CC[C@H](O)[C@]21C`, the result was inactive.

In the case of `COC(=O)[C@@H]1c2ccoc2C[C@H]2[C@H]1[C@@H](O)[C@H](OC(C)=O)[C@@]1(O)C(C)(C)CCC(=O)[C@]21C`, the outcome was inactive.

In the case of `CC(=O)O[C@@H]1[C@@H]2[C@H](Cc3occc3[C@@]2(C)O)[C@@]2(C)[C@@H](OC(C)=O)CC(C)=C(C)[C@]2(O)[C@H]1OC(C)=O`, the result was inactive.

Take `COC(=O)[C@@H]1c2ccoc2C[C@H]2[C@H]1[C@@H](OC(C)=O)[C@H](O)[C@@]1(O)C(C)(C)CCC(=O)[C@]21C`: the outcome was inactive.

As for `COC(=O)[C@@H]1c2ccoc2C[C@H]2[C@H]1[C@@H](OC(C)=O)[C@H](OC(C)=O)[C@@]1(O)C(C)(C)CCC[C@]21C`, the outcome was inactive.

As for `CC(=O)O[C@@H]1[C@@H]2[C@H](Cc3occc3[C@@]2(C)O)[C@@]2(C)[C@@H](OC(C)=O)C[C@H](C)[C@@]3(C)O[C@@]23[C@H]1OC(C)=O`, the result was inactive.

As to `COC(=O)[C@@H]1c2ccoc2C[C@H]2[C@H]1[C@@H](O)[C@H](OC(C)=O)[C@@]1(O)C(C)(C)CC[C@H](O)[C@]21C`, the outcome was inactive.

The next assay concerns SH-SY5Y. The assay can be described thus: Neuroprotective activity against H2O2-induced toxicity in human SH-SY5Y cells assessed as cell viability at 1 to 10 uM pretreated for 2 hrs followed by H2O2 addition measured after 24 hrs by MTT assay. The format is functional, cell-based. The gist of the method:
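High-passage SH-SY5Y cells (ATCC), 37 °C, 5% CO2. Pretreatment for 2 h with compound at 1 or 10 μM, or N-acetylcysteine 300 μM, then 100 μM H2O2 for 24 h. Viability by MTT (0.5 mg/mL final, 4 h, 37 °C), DMSO solubilization, absorbance 490 nm. Means ± SD, one-way ANOVA, p < 0.05.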
Take `C=C1c2ccoc2C[C@H]2[C@H]1CC[C@@]1(O)C(C)(C)[C@H](OC(C)=O)[C@H](OC(C)=O)[C@H](OC(C)=O)[C@]21C`: the outcome was inactive.

As to `C=C1c2ccoc2C[C@H]2[C@H]1[C@@H](OC(C)=O)[C@H](OC(C)=O)[C@@]1(O)C(C)(C)CCC(=O)[C@]21C`, the outcome was inactive.

As to `COC(=O)[C@@H]1c2ccoc2C[C@H]2[C@H]1[C@@H](OC(C)=O)[C@H](OC(C)=O)[C@@]1(O)C(C)(C)CC[C@H](O)[C@]21C`, the result was inactive.

On to `COC(=O)[C@@H]1c2ccoc2C[C@H]2[C@H]1[C@@H](O)[C@H](OC(C)=O)[C@@]1(O)C(C)(C)CCC(=O)[C@]21C`, for which the result was inactive.

As to `CC(=O)O[C@@H]1[C@@H]2[C@H](Cc3occc3[C@@]2(C)O)[C@@]2(C)[C@@H](OC(C)=O)CC(C)=C(C)[C@]2(O)[C@H]1OC(C)=O`, the outcome was inactive.

Consider `COC(=O)[C@@H]1c2ccoc2C[C@H]2[C@H]1[C@@H](OC(C)=O)[C@H](O)[C@@]1(O)C(C)(C)CCC(=O)[C@]21C`, for which the outcome was inactive.

In the case of `COC(=O)[C@@H]1c2ccoc2C[C@H]2[C@H]1[C@@H](OC(C)=O)[C@H](OC(C)=O)[C@@]1(O)C(C)(C)CCC[C@]21C`, the outcome was inactive.

Take `CC(=O)O[C@@H]1[C@@H]2[C@H](Cc3occc3[C@@]2(C)O)[C@@]2(C)[C@@H](OC(C)=O)C[C@H](C)[C@@]3(C)O[C@@]23[C@H]1OC(C)=O`: the result was inactive.

Regarding `COC(=O)[C@@H]1c2ccoc2C[C@H]2[C@H]1[C@@H](O)[C@H](OC(C)=O)[C@@]1(O)C(C)(C)CC[C@H](O)[C@]21C`, the result was inactive.
